# Results gathered from unrelated publications.
# Compare with care: the assays were run in different laboratories.
# Target: Protein kinase C iota type (PRKCI, Homo sapiens, UniProt P41743)
# One construct used (P41743 1-596): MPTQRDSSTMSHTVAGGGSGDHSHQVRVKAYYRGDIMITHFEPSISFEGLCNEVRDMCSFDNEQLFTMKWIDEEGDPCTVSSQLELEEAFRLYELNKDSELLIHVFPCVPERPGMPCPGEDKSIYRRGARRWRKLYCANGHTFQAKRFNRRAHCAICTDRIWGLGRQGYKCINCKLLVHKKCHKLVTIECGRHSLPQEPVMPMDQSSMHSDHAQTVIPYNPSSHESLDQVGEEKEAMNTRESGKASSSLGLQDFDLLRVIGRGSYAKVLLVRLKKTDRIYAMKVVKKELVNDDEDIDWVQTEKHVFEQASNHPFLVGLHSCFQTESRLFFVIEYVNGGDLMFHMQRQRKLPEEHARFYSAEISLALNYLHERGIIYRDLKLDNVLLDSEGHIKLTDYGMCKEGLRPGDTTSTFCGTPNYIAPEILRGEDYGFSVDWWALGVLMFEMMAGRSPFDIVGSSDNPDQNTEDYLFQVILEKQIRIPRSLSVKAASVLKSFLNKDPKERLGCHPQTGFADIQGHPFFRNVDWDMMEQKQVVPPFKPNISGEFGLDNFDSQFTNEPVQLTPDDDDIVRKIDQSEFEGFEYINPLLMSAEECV
Compound,test,conditions,remaining binding
NS(=O)(=O)c1cc(NC(=O)C2(c3ccccc3Cl)CC2)ccc1Oc1cccc(Cl)c1,"cell-free assay, competition with immobilised ligand",1 µM,98%
COc1ccnn2ncc(-c3ccnc(N(C)C)n3)c12,binding,1 µM,74%
COc1cnc(Nc2cccc(S(N)(=O)=O)c2)nc1N1CCN(c2ccccc2)CC1,"binding, competition with immobilised ligand",1 µM,95%
CN(C)c1ncnc(-c2ccc3nc(Nc4cc(CN5CCN(C(=O)CC(F)(F)F)CC5)ccn4)[nH]c3c2)c1Cl,"cell-free assay, competition with immobilised ligand",1 µM,79%
Cc1cnc(Nc2ccc(C(=O)N3CCC(N4CCCC4)CC3)cc2)nc1-c1cc2ccccc2s1,"binding, competition with immobilised ligand",1 µM,83%
N#Cc1ccc(Nc2ccc3[nH]c(=O)[nH]c3c2)c(Cl)c1,"cell-free assay, competition with immobilised ligand",1 µM,86%
C[C@@H](c1ccc(-n2cnc3c(N)ncnc32)cc1)N1CCc2nn(C)c(Cc3ccccc3)c2C1=O,"binding, competition with immobilised ligand",0.1 µM,82%
O=C(NCCCN1CCOCC1)c1ccc(Nc2ncc(Cl)c(-c3ccc(Cl)s3)n2)cc1,"binding, competition with immobilised ligand",1 µM,98%
CN([C@@H]1CCc2c(CC(=O)O)c3cc(S(C)(=O)=O)ccc3n2C1)S(=O)(=O)c1ccc(F)cc1,"cell-free assay, competition with immobilised ligand",1 µM,100%
COc1cnc(Nc2cccc(S(N)(=O)=O)c2)nc1N1CCN(c2ccccc2)C(=O)C1,"binding, competition with immobilised ligand",1 µM,96%
N[C@H]1CCN(c2nccc(-c3cnn4ncccc34)n2)C1,binding,1 µM,37%
O=C(NCC1CCOCC1)c1n[nH]cc1NC(=O)c1c(F)cccc1F,"binding, competition with immobilised ligand",1 µM,73%
CN(C)c1ncc(F)c(-c2cnn3ncccc23)n1,binding,1 µM,100%
O=C(c1ccc(Nc2ncc(Cl)c(-c3cc4ccccc4s3)n2)cc1)N1CCC(N2CCCC2)CC1,"binding, competition with immobilised ligand",1 µM,72%
C[C@H]1CCN(c2nccc(-c3cnn4ncccc34)n2)C1,binding,1 µM,59%
c1cncc(-c2cccc(Nc3nccc(NC4CCCCC4)n3)c2)c1,"binding, competition with immobilised ligand",10 µM,78%
Cc1cnn2ncc(-c3ccnc(N(C)C)n3)c2c1,binding,1 µM,81%
O=C(Nc1cccnn1)N1CC(C/C=C/c2cncc(Oc3ccc(C(F)(F)F)cn3)n2)C1,"cell-free assay, competition with immobilised ligand",1 µM,96%
CN(C)c1nccc(-c2cnn3ncccc23)n1,binding,1 µM,81%
C[C@@H]1CN(c2cc(-c3n[nH]c4ccc(OC5(C)CC5)cc34)ncn2)C[C@H](C)O1,"cell-free assay, competition with immobilised ligand",0.1 µM,80%
